Measurements: PMC7711931 (ACS Omega, 2020)

How the values were obtained:
TR4-LBD [1] = biological target: T1, TR4-LBD (Homo sapiens, UniProt P49116); assay: SPRi assay: binding of TR4-LBD to the immobilized FDA-approved drug library
T1 sequence (P49116 341-583 limits assumed): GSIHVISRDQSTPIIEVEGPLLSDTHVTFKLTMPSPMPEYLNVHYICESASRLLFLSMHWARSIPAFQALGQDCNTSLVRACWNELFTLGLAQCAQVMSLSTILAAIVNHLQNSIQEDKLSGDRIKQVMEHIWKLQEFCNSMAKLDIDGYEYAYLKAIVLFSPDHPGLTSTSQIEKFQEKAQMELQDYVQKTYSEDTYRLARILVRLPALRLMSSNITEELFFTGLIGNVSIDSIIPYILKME

TR4 = biological target: T2, TR4 (Homo sapiens, UniProt P49116); assay: Dual-luciferase reporter assay of TR4 transactivation; format: cell-based; details: for Luciferase activity (TR4 transactivation), validation of the reporter system: 293T cells cotransfected with pGLO-TR4RE-Dluc and TR4 (Figure 2B); for Effect on TR4 transactivation: 10 μM, 24 h, 293T cells, DMSO negative control (Figure 3A); for Effect on TR4 transactivation in the presence of ATRA: drug 10 μM, ATRA 20 μM (Figure 3E)
T2 sequence (P49116 1-596): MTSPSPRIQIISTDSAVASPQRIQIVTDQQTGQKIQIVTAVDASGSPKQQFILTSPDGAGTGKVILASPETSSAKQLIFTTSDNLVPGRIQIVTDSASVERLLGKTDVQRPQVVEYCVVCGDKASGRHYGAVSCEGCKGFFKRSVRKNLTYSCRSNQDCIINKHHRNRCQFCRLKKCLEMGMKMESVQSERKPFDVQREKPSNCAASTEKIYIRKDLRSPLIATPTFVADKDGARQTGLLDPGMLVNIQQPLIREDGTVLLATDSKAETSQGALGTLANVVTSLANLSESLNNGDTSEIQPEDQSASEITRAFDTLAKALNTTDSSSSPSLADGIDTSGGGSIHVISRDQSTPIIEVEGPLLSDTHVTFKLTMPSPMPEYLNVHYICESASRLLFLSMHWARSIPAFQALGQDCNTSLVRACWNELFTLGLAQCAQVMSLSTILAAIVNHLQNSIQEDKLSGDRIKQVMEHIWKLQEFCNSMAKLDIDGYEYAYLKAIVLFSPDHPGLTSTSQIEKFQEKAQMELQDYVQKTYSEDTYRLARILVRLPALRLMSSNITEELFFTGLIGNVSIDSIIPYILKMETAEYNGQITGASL
How it was run: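 TR4RE-TK-firefly luciferase cassette from pGL3-(DR)3-TK subcloned into pmirGLO, giving a dual-luciferase reporter. Cells were cotransfected with reporter and TR4 expression plasmid for 24 h, then exposed to test compound for another 24 h: 10 μM for screening or a dose range for curves, with DMSO as negative control. Some arms included ATRA 20 μM. Luciferase was read with a dual-luciferase kit. Means of three independent experiments.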

TR4-LBD [2] = biological target: T1, TR4-LBD; assay: Circular dichroism spectra of TR4-LBD with or without drug; details: TR4-LBD 0.2 mg/mL, drug 20 μM, 5 mM phosphate buffer pH 7.4
How it was run: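 TR4 ligand-binding domain was expressed in E. coli BL21(DE3) with an N-terminal His6-SUMO tag, purified on His-tag resin, cleaved with SUMO protease, and collected in the flow-through of a second His-tag step. It was desalted into 5 mM phosphate buffer and quantified by BCA. Spectra of protein with or without test compound were recorded in a 0.5 cm path-length cell.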

NQO2 = details: read-out: IC50, NQO2 inhibition; cited from earlier work

Row | Structure (SMILES) | Kd (TR4-LBD [1]) | EC50 (TR4) | Luciferase activity (TR4 transactivation), validation of the reporter system (TR4) | CD characteristic peak for the β-sheet at 216 nm (TR4-LBD [2]) | Effect on TR4 transactivation (TR4) | Effect on TR4 transactivation in the presence of ATRA (TR4) | IC50 (NQO2) | CD characteristic peak for α-helix at 208 nm (TR4-LBD [2]) | Efficiency relative to ATRA (EC50 ratio) (TR4; genistein EC50 2.42 μM vs ATRA 23.8 μM)
1 | C=C(c1ccc(C(=O)O)cc1)c1cc2c(cc1C)C(C)(C)CCC2(C)C [bexarotene] | 84.8 nM | 37500 nM | suppressed | – | – | – | – | – | –
2 | Cc1cn(-c2cc(NC(=O)c3ccc(C)c(Nc4nccc(-c5cccnc5)n4)c3)cc(C(F)(F)F)c2)cn1 [Nilotinib (AMN-107)] | – | 1050 nM | – | significantly reduced | most potent inhibitor | almost blocked the activation of TR4 by ATRA | 1800 nM | – | –
3 | CC1=C(/C=C/C(C)=C/C=C/C(C)=C/C(=O)O)C(C)(C)CCC1 [ATRA, all-trans-retinoic acid] | 100000 nM | – | elevated | – | – | – | – | – | –
4 | O=c1c(-c2ccc(O)cc2)coc2cc(O)cc(O)c12 [Genistein] | – | 2420 nM | – | – | most potent activator | equivalent to that of genistein single treatment | – | significantly increased | approximately 10 times
